Experiment [1] relates to Per2::Luc reporter in Cry1 knockout fibroblasts. Nature of the experiment: Per2::Luc repression assay. Type of experiment: cell-based, mice. The following applies: Cry1 knockout cells. The essentials: (§1)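 Mouse fibroblasts carrying a Per2::Luc knock-in reporter (wild type, Cry1/Cry2 double, Cry1 or Cry2 knockout) grown 2 days to confluency in 384-well plates, then given test compound dilution series (final 0.7% DMSO). After 2 days, medium replaced with BrightGlo and luminescence read. Change is relative to DMSO control, n = 3–4 biological samples. IC50 from sigmoidal dose–response fit.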

Another experiment has as its system CRY1/CRY2. The following applies: cited from earlier work.
Experiment [2] concerns Per2::Luc reporter in Cry2 knockout fibroblasts. Briefly: Per2::Luc repression assay. The experiment is classed as cell-based, mice. The following applies: Cry2 knockout cells, compared to wild type. The procedure, abridged: as §1

Consider `CS(=O)(=O)N(Cc1ccco1)CC(O)Cn1c2ccccc2c2ccccc21` (stereo not drawn) [KL001], for which the “repression of Per2::Luc reporter activity” value (“repression” for short) in experiment [1] is given as “less effective than intact cells”. Further, in the experiment with CRY1/CRY2, the CRY isoform selectivity result is on record as “does not display a CRY isoform selectivity”.
`O=C1NCCN1CC(O)Cn1c2ccc(F)cc2c2cc(F)ccc21` (stereo not drawn) [SHP656]: the “repression” value in experiment [2] is recorded as “reduced overall repression”. Also, the CRY isoform selectivity entry in the experiment on CRY1/CRY2 is “selective for CRY2”.
For the compound `O=C1NCCN1C[C@H](O)Cn1c2ccc(F)cc2c2cc(F)ccc21` [SHP1703], the “repression” value in experiment [2] is given as “reduced overall repression”. The CRY isoform selectivity result in the experiment on CRY1/CRY2 is on record as “selective for CRY2”.

These data come from paper PMC12417823 (Neuro-Oncology, 2025).
